From PubChem BioAssay
In the library only some 3.5% were active in any assay of this set; here they are far more common.
MrgX1 antag = blocks BAM8-22 activation of human MrgX1 receptor; B-score at 10 µM; MRGX1-HEK293 calcium flux, Fluo-4, BAM8-22 antagonism; stronger effect = lower value; 310,000 tested, 1.3% active;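 active = calcium-response B-score plate-corrected more than 3 library SD below zero, starting fluorescence within 5 deviations, no agonist response on first addition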;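 note: peak minus trough fluorescence over baseline after final BAM8-22 challenge near maximal dose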
Target sequence (Q96LB2 whole entry, looked up): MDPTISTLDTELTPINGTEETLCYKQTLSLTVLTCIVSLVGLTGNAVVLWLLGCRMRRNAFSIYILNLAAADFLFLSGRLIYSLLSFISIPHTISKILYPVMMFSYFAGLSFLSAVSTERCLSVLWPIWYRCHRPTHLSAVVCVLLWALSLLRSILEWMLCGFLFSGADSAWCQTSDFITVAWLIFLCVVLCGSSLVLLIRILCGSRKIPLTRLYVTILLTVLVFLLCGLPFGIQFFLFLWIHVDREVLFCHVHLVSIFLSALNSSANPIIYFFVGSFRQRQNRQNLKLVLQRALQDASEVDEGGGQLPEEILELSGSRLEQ
RGS4 pot = RGS4 potentiation or activation. 310,000 tested, 0.92% active. B-score at 10 µM. HEK293 M3R/inducible RGS4, carbachol calcium flux Fluo4; stronger effect = lower value;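 active = B-score of the integrated calcium signal more than 4 SD below the library mean, with starting fluorescence not abnormally high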;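 note: negative B-score means reduced calcium response which marks RGS4 activation or potentiation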
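test system = HEK293 cells with stable M3R and inducible RGS4 | schedule = recording 10 s baseline at 1 Hz, 100 s post-agonist | technique = Fluo4-AM (2 µM) calcium-flux fluorescence, kinetic read | measure = Agonist-evoked peak-minus-minimum fluorescence over baseline, integrated ratio, B score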
RGS4 block = human RGS4 inhibition | B-score at 10 µM | 310,000 tested, 0.45% active | P49798 | HEK293 M3R/RGS4 inducible, Fluo-4 calcium flux; stronger effect = higher value; triggered by carbachol at its EC20;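 active = B-score, a plate-corrected calcium signal, over three deviations above library mean, with baseline fluorescence within five deviations of library mean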;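 note: RGS4 expression induced by doxycycline in cells with stable M3 receptor; B-score is computed from the integrated fluorescence ratio over baseline after carbachol; higher B-score means a larger calcium signal and so more RGS4 inhibition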
Target sequence (P49798 whole entry, looked up): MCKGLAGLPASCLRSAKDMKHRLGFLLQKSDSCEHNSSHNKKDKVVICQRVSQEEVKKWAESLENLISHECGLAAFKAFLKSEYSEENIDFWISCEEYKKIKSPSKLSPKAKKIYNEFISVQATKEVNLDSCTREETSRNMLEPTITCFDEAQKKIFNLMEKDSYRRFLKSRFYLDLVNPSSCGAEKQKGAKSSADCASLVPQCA
MrgX1 agonist = human MrgX1 receptor agonism, primary screen; Q96LB2; MrgX1-HEK293 cells, Fluo-4 calcium fluorescence, agonist mode; stronger effect = higher value; B-score at 10 µM; 310,000 tested, 0.44% active; AID 588627;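 active = calcium response B-score plate-corrected fluorescence ratio at least 3 library SD, with starting fluorescence B-score inside 5 SD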
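Material – MrgX1-expressing HEK293 cells · Input – 15,000 cells seeded per well · Dosing – compound as first of three additions · Times – overnight seeding, then 1 h dark dye loading · Measured by – kinetic Fluo-4 NW fluorescence of intracellular calcium · Read-out – B-scored fluorescence response ratio · Benchmarks – positive and negative control wells on each plate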
MrgX1 allo act = allosterically activates human MrgX1 receptor signaling. Q96LB2. B-score at 10 µM. MrgX1-HEK293, Fluo-4 calcium flux, FDSS; stronger effect = higher value. 310,000 tested, 0.63% active;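 active = plate-corrected calcium response at least 3 library SD above typical, normal starting fluorescence, not activating the receptor alone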;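 note: compound read alongside a low EC10 to EC30 dose of BAM8-22 agonist; peak minus trough fluorescence over baseline measured at the second addition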
MrgX1 PAM conf = reconfirmed allosteric activator of human MrgX1 receptor; shares compounds with MrgX1 allo act; AID 602413; activation (ratio percentage), % at 10 µM; 1,200 tested, 13% active; MrgX1-HEK293, Fluo-4 calcium fluorescence, FDSS;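 active = ratio at least 3 SD above the weak peptide control, stable starting fluorescence, no direct agonism earlier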;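 note: compound followed by low BAM8-22 agonist challenge near EC20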
HEK293 Ca flux = activity in parental HEK293 cells lacking MrgX1. fluorescence ratio F(max-min)/F0 at 10 µM. shares compounds with MrgX1 antag. Fluo-4 calcium fluorescence, FDSS. 4,000 tested, 2% active;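 active = duplicate-averaged calcium fluorescence ratio at least three times the standard deviation of buffer wells, a nonspecific response in parental cells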
HEK293 Ca counter = counter-screen for MrgX1 allosteric activators: effect in parental HEK293 cells. fluorescence ratio F(max-min)/F0 at 10 µM. parental HEK293 calcium flux, Fluo-4 fluorescence ratio; stronger effect = higher value. shares compounds with MrgX1 antag. AID 624114. 4,000 tested, 0.4% active;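 active = calcium fluorescence ratio, averaged over duplicates, at least 3 SD of the buffer-well ratio, meaning a nonspecific response in receptor-free cells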;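 note: untransfected parental HEK293 lacking MrgX1 used as counterscreen for MrgX1 allosteric activators; fluorescence change taken during the second addition on a kinetic imager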
HEK293 Ca cntr2 = MrgX1 activator counter-screen hit in parental HEK293 cells; 4,000 tested, 8.7% active; fluorescence ratio F(max-min)/F0 at 10 µM; shares compounds with MrgX1 antag; Fluo-4 calcium fluorescence (FDSS); stronger effect = higher value;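 active = calcium fluorescence ratio at least three times the spread of buffer wells, meaning a non-specific response in parental cells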
Starred values were filed as active, the others as inactive; i = inactive; nt = not tested or not shown.

SMILES	MrgX1 antag	RGS4 pot	RGS4 block	MrgX1 agonist	MrgX1 allo act	MrgX1 PAM conf	HEK293 Ca flux	HEK293 Ca counter	HEK293 Ca cntr2
Cc1cc(/C=C2\C(=N)N3N=C(C(C)C)SC3=NC2=O)c(C)n1-c1ccccc1	i	i	i	i	i	nt	nt	nt	nt
CC(=O)Oc1ccc(C(=O)Nc2ccccc2C(=O)Nc2cccc(C(=O)O)c2)cc1	i	i	i	i	10*	i	i	i	i
COc1ccc(Br)c(C(=O)Nc2ccc(F)cc2)c1	i	i	i	i	6.9*	i	i	i	i
O=C(NCc1ccc(F)cc1)C1CCCN(S(=O)(=O)c2ccc(-n3cnnn3)cc2)C1 (centres undefined)	i	i	i	i	8*	i	i	i	i
O=[N+]([O-])c1cccc(S(=O)(=O)Nc2ccc(-c3ccc(N4CCCC4)nn3)cc2)c1	i	i	i	i	i	nt	nt	nt	nt
Clc1ccc(CSc2cc3c(nn2)-c2ccccc2CC3)cc1	i	i	i	i	8*	i	i	48*	i
CCc1ccc2c(c1)[C@H]1OCC[C@H]1[C@@H](c1cccs1)N2	i	i	i	i	9.5*	i	i	i	i
O=C(Cc1c(F)cccc1Cl)Nc1nc2ccccc2s1	i	i	i	i	21*	i	i	i	i
CCc1cccc(NC(=O)CCc2c(C)nn(-c3ccc(N4CCOCC4)nn3)c2C)c1	i	i	i	i	i	nt	nt	nt	nt
COc1cc2c(cc1NC(=O)C(c1ccccc1)c1ccccc1)CCCC2	i	i	i	i	i	nt	nt	nt	nt
O=C(c1ccc(Br)cc1)N(c1ccccn1)C1CCCCC1	i	i	i	i	19*	i	i	i	i
Cc1nnc(N2C(=O)C(O)=C(C(=O)c3ccco3)C2c2ccc(C(C)C)cc2)s1 (centres undefined)	i	i	i	i	i	nt	nt	nt	nt
CSC1=NSC2=NC(=O)/C(=C\c3cccs3)C(=N)N12	i	i	i	i	27*	15%*	i	i	i
Nc1nc(CCl)nc(N(c2ccccc2)c2ccccc2)n1	i	i	i	i	10*	i	i	i	i
C/C(=N\NC(=O)c1cc2ccccc2cc1O)c1cc2ccccc2o1	i	i	i	i	22*	i	i	i	i
COc1cc(OC)c(NS(=O)(=O)c2cc(Br)cnc2N)cc1Cl	i	i	i	i	i	nt	nt	nt	nt
Cc1[nH]ncc1-c1nc2ccccc2[nH]1	i	i	i	i	13*	i	i	i	i
CC1=CSC2=NC(=O)/C(=C/c3cccc(OC(=O)c4ccco4)c3)C(=N)N12	i	i	i	i	29*	12%*	i	i	i
CC(C)(Oc1ccc(Cl)cc1)C(=O)OCc1nc2ccsc2c(=O)[nH]1	i	i	i	i	i	nt	nt	nt	nt
CCOC(=O)C1=C(COC(=O)c2cc(Br)c(Br)s2)NC(=O)NC1C (centres undefined)	i	i	i	i	9.8*	i	i	i	i
CC(C)OC(=O)NCCOC(=O)Nc1ccc(Cl)cc1	i	i	i	i	i	nt	nt	nt	nt
N#Cc1ccc(COC(=O)c2cnc(Cl)c(Cl)c2)cc1	i	i	i	i	i	nt	nt	nt	nt
FC(F)Sc1ccc(NC(=S)NC2CCCC2)cc1	i	i	i	i	6.8*	i	i	i	i
CCN(CC(=O)Nc1cc(C)c(Cl)cc1OC)CC(=O)NC1CCS(=O)(=O)C1 (centres undefined)	i	i	i	i	i	nt	nt	nt	nt
Cc1oc2ccc(O)cc2c1C(=O)c1ccc(F)cc1	i	i	i	i	6.8*	i	i	i	i
SMILES	MrgX1 antag	RGS4 pot	RGS4 block	MrgX1 agonist	MrgX1 allo act	MrgX1 PAM conf	HEK293 Ca flux	HEK293 Ca counter	HEK293 Ca cntr2
Cc1sc2nc(-c3ccc(Br)cc3)oc(=O)c2c1C	i	i	i	i	6.6*	i	i	i	i
O=C(OCC(=O)C12CC3CC(CC(C3)C1)C2)c1cnccn1	i	i	i	i	i	nt	nt	nt	nt
CC/C(=N\NC(=O)CSc1ncccn1)c1ccc2c(c1)OCCO2	i	i	i	i	i	nt	nt	nt	nt
CCOC(=O)c1ccc(NC(=S)N2CCSC2c2ccc(OC)cc2)cc1 (centres undefined)	i	i	i	i	i	nt	nt	nt	nt
CSCCC(NS(=O)(=O)c1ccc(C)cc1)C(=O)Nc1ccc(C)cn1 (centres undefined)	i	i	i	i	i	nt	nt	nt	nt
O=C(O)C1CCN(C(=O)CSc2nc3ccccc3c(=O)n2-c2ccc(Cl)cc2)CC1	i	i	i	i	i	nt	nt	nt	nt
CCc1nc2ccccc2c(C(=O)NCc2ccccc2)c1C	i	i	i	i	7*	i	i	i	i
O=C(O)COc1ccccc1C(Nc1cccnc1)c1cc(Cl)c2cccnc2c1O (centres undefined)	nt	i	i	nt	nt	nt	nt	nt	nt
CCCc1cc(C(=O)N2CCCC(C(=O)c3cccc4ccccc34)C2)n(C)n1 (centres undefined)	i	i	i	i	12*	i	i	i	i
O=C(Nc1cc(S(=O)(=O)N2CCOCC2)ccc1Cl)C(=O)c1c(-c2ccccc2)cc2ccccn12	i	i	i	i	i	nt	nt	nt	nt
COc1cc(OC)c(C2SCCCS2)cc1OC	i	i	i	i	13*	6.3%*	i	i	i
COc1ccc(-c2cnnc(N/N=C/c3ccc(O)c(OC)c3)n2)cc1	i	i	i	i	i	nt	nt	nt	nt
Cc1ccn2cc(-c3ccc(Br)cc3)nc2c1	i	i	i	i	15*	i	i	i	i
CCN(CC)c1ccc(/C=C(/C#N)C(=O)NC(C)C)o1	i	i	i	i	i	nt	nt	nt	nt
O=C(Cn1c(NCCO)nc2ccccc21)c1ccccc1	i	i	i	i	7.3*	i	i	i	i
CCNc1nc(SC)nc(N(C#N)CC(=O)OC)n1	i	i	i	i	i	nt	nt	nt	nt
